Measurements of several laboratories.
Protocols differ between the studies behind these lines.
Organism: Plasmodium falciparum
Read-out: parasite growth

Compound | test | system | conditions | EC50
CCn1cc(C(N)=O)c(=O)c2cc(F)c(N3CCC(C)CC3)cc21 |  | 3D7 | 72 h, blood stage | 0.39 µM
Cc1ccc(Nc2ccnc3cc(-c4ccc(S(=O)(=O)N5CCN(C)CC5)cc4)ccc23)cn1 |  | D6 | drug-resistant strain, blood stage | 0.022 µM
CCn1cc(C(=O)N2CCN(C)CC2)c(=O)c2cc(F)c(N3CCC(C)CC3)cc21 |  | 3D7 | 72 h, blood stage | > 10 µM
CN1CCN(S(=O)(=O)c2ccc(-c3ccc4c(Nc5cccc(Cl)c5)ccnc4c3)cc2)CC1 |  | D6 | drug-resistant strain, blood stage | 0.2 µM
CC/N=C(\c1ccc(OC)c(OC)c1)N1CCCc2cc(C3=NNC(=O)SC3C)ccc21 (centres unmarked) |  | 3D7 | 72 h, blood stage | 1.79 µM
CN1CCN(S(=O)(=O)c2ccc(-c3ccc4c(Nc5cnc(C#N)cn5)ccnc4c3)cc2)CC1 |  | D6 | drug-resistant strain, blood stage | 0.12 µM
CCn1cc(-c2nc(C)no2)c(=O)c2cc(F)c(N3CCC(c4ccccc4)CC3)cc21 |  | 3D7 | 72 h, blood stage | 0.03 µM
Cn1cc(-c2cnc3[nH]cc(-c4cn(Cc5cccc(F)c5F)nn4)c3c2)cn1 |  | 3D7 | 72 h, blood stage | 0.599 µM
CCOC(=O)c1c(NC(=O)c2ccccc2)sc2c(O)c(CCN(C)C)ccc12 |  | 3D7 | 48 h, blood stage | ≤ 0.2 µM
CCn1cc(-c2nc(C)no2)c(=O)c2cc(F)c(N3CCN(C(C)=O)CC3)cc21 |  | 3D7 | 72 h, blood stage | > 10 µM
COc1ccc(Nc2ccnc3cc(-c4cnc(N5CCN(C)CC5)nc4)ccc23)cc1Cl |  | D6 | drug-resistant strain, blood stage | 0.035 µM
CCn1cc(-c2nc(C)no2)c(=O)c2cc(F)c(N3CCCC(C)C3)cc21 (centres unmarked) |  | 3D7 | 72 h, blood stage | 0.114 µM
CCCNCC(O)COc1ccccc1C(=O)CCc1ccccc1 (centres unmarked) | SYBR Green | 3D7 | blood stage | 2.69 µM
CN1CCC(c2cc(-c3ccncc3)c(-c3ccc(F)cc3)[nH]2)CC1 | SYBR Green | A10, 3D7 | 72 h, blood stage | 0.09 µM
C[C@H]1[C@@H](O)O[C@@H]2O[C@@]3(C)CC[C@H]4[C@H](C)CC[C@@H]1[C@@]24OO3 |  | NF54 | 48 h, gametocyte | 0.0115 µM
CCn1cc(-c2nc(C)no2)c(=O)c2cc(F)c(N3CCCCCC3)cc21 |  | 3D7 | 72 h, blood stage | 0.035 µM
COc1cc(C(=O)N(C)C)ccc1-c1cc2nccc(-c3ccc4ccncc4c3)c2o1 |  | 3D7 | 72 h, blood stage | 0.997 µM
CN1CCN(c2ncc(-c3ccc4c(Nc5ccc(OCc6cccc(F)c6)c(Cl)c5)ccnc4c3)cn2)CC1 |  | D6 | drug-resistant strain, blood stage | 0.026 µM
CNS(=O)(=O)c1ccccc1Nc1nc(Nc2ccc(N3CCOCC3)cc2OC)ncc1Br |  | 3D7 | 72 h, blood stage | 0.282 µM
COc1ccc(Nc2ccnc3cc(Nc4ccnc(N5CCN(C)CC5)n4)ccc23)cc1Cl |  | D6 | drug-resistant strain, blood stage | 0.078 µM
